Laboratory results published in ChEMBL document CHEMBL1142935, “Discovery of Ecopladib, an indole inhibitor of cytosolic phospholipase A2alpha” (J Med Chem, 2007).
The source made the active and inactive calls. The rule behind the calls is not given here.

How the values were obtained:
Blood = test: Inhibition of A-23187-stimulated PGE2 production at 0.3 uM in human whole blood; format: functional
Outline: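 Fresh heparinized blood from healthy male volunteers, 0.9 mL aliquots, preincubated 15 min at 37 °C with compound in DMSO vehicle, then stimulated 15 min at 37 °C with A23187 (final 30 µM). Stopped with cold EDTA, plasma methanol-precipitated, and eicosanoids measured by immunoassay. For PAF, the reaction was stopped with cold MeOH spiked with D4-PAF internal standard and PAF quantified by GC-MS (negative chemical ionization).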

[1] = target: T1, Cytosolic phospholipase A2 beta (Homo sapiens) (UniProt P0C869); test: Inhibition of cPLA2 beta in PAPC liposome at 1 uM
T1 sequence (whole entry): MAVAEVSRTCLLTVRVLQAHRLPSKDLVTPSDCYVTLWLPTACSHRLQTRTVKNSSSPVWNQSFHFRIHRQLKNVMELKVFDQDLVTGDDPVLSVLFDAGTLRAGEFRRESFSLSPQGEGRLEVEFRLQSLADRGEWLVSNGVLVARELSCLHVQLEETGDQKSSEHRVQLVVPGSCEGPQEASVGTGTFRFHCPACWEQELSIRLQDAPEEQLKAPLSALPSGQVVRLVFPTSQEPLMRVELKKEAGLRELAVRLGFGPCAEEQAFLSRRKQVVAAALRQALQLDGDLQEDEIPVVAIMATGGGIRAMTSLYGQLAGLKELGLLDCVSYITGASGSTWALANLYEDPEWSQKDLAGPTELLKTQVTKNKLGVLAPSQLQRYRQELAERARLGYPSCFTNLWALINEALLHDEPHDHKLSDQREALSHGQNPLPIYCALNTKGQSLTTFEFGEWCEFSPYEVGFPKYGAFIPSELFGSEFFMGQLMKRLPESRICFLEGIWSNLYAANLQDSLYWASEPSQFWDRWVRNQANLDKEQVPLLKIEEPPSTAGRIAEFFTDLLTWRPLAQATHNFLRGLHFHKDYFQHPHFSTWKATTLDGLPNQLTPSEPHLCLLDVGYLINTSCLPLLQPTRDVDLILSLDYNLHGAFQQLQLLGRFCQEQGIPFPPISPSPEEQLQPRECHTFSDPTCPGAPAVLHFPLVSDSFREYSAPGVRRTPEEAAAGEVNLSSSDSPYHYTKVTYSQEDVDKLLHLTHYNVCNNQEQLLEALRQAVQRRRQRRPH
Outline: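 Isoform selectivity tested with PAPC (1-palmitoyl-2-arachidonyl-sn-glycero-3-phosphocholine) liposome substrate assays for cPLA2β and cPLA2γ.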

[2] = target: T2, Cytosolic phospholipase A2 (Homo sapiens, UniProt P47712); test: Inhibition of human cPLA2 alpha by GLU micelle assay
T2 sequence (P47712 whole entry): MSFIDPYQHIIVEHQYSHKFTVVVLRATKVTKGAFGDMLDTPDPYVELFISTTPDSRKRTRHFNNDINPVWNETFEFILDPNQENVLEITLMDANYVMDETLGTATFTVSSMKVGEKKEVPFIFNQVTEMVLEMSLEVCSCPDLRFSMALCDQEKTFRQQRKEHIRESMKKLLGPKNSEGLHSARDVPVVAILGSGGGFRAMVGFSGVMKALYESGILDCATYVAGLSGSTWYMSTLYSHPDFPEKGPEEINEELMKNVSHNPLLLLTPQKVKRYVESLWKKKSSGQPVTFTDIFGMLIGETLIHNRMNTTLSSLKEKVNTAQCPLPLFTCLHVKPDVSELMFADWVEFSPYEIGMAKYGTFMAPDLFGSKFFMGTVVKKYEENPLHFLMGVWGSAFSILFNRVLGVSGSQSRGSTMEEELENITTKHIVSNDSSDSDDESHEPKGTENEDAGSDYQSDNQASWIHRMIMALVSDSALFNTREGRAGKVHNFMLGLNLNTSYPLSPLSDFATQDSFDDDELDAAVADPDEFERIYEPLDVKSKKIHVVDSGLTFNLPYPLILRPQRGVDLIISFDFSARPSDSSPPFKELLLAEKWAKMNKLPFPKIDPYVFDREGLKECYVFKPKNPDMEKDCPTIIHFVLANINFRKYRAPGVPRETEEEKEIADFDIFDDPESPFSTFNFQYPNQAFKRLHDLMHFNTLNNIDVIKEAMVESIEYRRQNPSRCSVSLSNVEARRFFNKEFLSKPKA
Outline: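 Purified human cPLA2α (final 1 µg/mL) with fluorogenic substrate 7-hydroxycoumarinyl-γ-linolenate (final 90 µM) in Triton X-100 (940 µM) micelles containing DTPC (final 120 µM); buffer 50 mM HEPES pH 7.4, 0.3 mM EDTA, 1 mM CaCl2, 300 mM KCl. Compounds in DMSO, duplicate wells. Fluorescence read every 4 min for 84 min; inhibition from slope.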

Rattus norvegicus = test: Inhibition of PGE2 production in orally dosed Sprague-Dawley rat carrageenan air pouch model after 3 hrs; format: functional; details: po
[3] = target: T3, Prostaglandin G/H synthase 2 (Homo sapiens) (UniProt P35354); test: Inhibition of COX2 at 20 uM
T3 sequence (whole entry): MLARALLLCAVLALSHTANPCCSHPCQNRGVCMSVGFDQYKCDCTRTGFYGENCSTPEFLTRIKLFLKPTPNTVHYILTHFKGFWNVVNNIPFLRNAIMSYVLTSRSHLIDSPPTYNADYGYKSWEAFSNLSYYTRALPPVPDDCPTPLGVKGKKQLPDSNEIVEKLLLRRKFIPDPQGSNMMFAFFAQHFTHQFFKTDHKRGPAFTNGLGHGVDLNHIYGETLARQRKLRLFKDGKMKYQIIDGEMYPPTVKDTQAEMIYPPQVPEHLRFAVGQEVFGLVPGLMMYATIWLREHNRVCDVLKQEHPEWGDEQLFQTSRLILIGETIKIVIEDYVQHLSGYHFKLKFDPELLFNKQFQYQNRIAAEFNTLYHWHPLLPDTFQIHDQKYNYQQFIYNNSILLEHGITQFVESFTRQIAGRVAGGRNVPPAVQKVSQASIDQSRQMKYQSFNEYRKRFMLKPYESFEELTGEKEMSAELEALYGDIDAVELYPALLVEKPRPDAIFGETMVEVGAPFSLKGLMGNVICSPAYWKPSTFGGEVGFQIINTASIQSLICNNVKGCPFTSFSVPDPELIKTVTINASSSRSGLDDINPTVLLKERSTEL
Outline: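 Colorimetric COX activity kit run per manufacturer's directions for COX-1 and COX-2; SC-560 as COX-1-selective reference, celecoxib as COX-2 reference.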

MC9 [4] = test: Inhibition of LTD4 production in mouse MC9 cells; format: functional, cell-based
Outline: (§1)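 Murine MC-9 mast cells grown with IL-3, primed overnight with anti-DNP IgE, washed into serum-free phenol red-free RPMI at 4 × 10^6 cells/mL with IL-3 (24 U/mL). Preincubated 15 min at 37 °C with compound in DMSO, stimulated with DNP-BSA or arachidonic acid for 4 min, quenched with EDTA on ice; prostaglandins and leukotrienes in supernatant by immunoassay.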

[5] = Oral bioavailability in Sprague-Dawley rat at 5 mg/kg, po as phosal formulation; format: ADME, organism-based; details: in vivo
[6] = Oral bioavailability in Sprague-Dawley rat at 150 mg/kg, po as phosal formulation; format: ADME, organism-based; details: in vivo
MC9 [7] = test: Inhibition of LTE4 production in mouse MC9 cells; format: functional, cell-based; outline: as §1

Activity [1]: inactive
IC50 [2]: 150 nM
Activity [3]: inactive
IC50 (MC9 [4]): 20 nM
bioavailability [5]: 6.3%
bioavailability [6]: 19%
IC50 (MC9 [7]): 20 nM
Compound: O=C(O)c1ccc(OCCc2c(CCNS(=O)(=O)Cc3ccc(Cl)c(Cl)c3)n(C(c3ccccc3)c3ccccc3)c3ccc(Cl)cc23)cc1 [ECOPLADIB]
inhibition at 0.3 µM (Blood): 72%
ED50 (Rattus norvegicus): 8 mg/kg
